From ChEMBL document CHEMBL2146385, “Synthesis and antiviral evaluation of bis(POM) prodrugs of (E)-[4'-phosphono-but-2'-en-1'-yl]purine nucleosides” (Eur J Med Chem, 2012) come the findings set out here.

In data set [1] the test system is Vaccinia virus. Briefly: Antiviral activity against Vaccinia virus infected in HEL assessed as inhibition of virus-induced cytopathicity after 3 days. Format: functional, organism-based. Particulars: Orthopoxvirus vaccinia, 72 h.
Data set [2] concerns Human alphaherpesvirus 1. Briefly: Antiviral activity against HSV1 KOS infected in HEL assessed as inhibition of virus-induced cytopathicity after 3 days. Particulars: Human alphaherpesvirus 1, KOS, 72 h. Format: functional, organism-based. Background: Cytopathic effects are the visible damage that an infection or toxin causes in cultured cells.
Data set [3] relates to Human alphaherpesvirus 2. The experiment in a line: Antiviral activity against HSV2 G infected in HEL assessed as inhibition of virus-induced cytopathicity after 3 days. The class given is functional, organism-based. Particulars: Human alphaherpesvirus 2, strain G, 72 h. In short, it runs like this: (§1)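 Confluent cell monolayers infected with 100 CCID50 of virus in the presence of test compound at 100, 20,... μM. Cytopathicity was scored once it was complete in untreated infected controls.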

For data set [4], the system named is Human alphaherpesvirus 1. The experiment in a line: Antiviral activity against acyclovir-resistant thymidine kinase deficient HSV1 KOS infected in HEL assessed as inhibition of virus-induced cytopathicity after 3 days. Format: functional, organism-based. The note with it: Human alphaherpesvirus 1, KOS, 72 h.
The subject of data set [5] is Human alphaherpesvirus 3. The experiment in a line: Antiviral activity against VZV OKA expressing thymidine kinase infected in HEL cells assessed as inhibition of virus-induced cytopathogenicity after 3 days. Format: functional, cell-based. The note with it: Human alphaherpesvirus 3, strain Oka vaccine, 72 h.
The subject of data set [6] is Human alphaherpesvirus 3. Briefly: Antiviral activity against thymidine kinase-deficient VZV 07/1 infected in human HEL cells assessed as reduction of virus-induced cytopathogenicity after 3 days. Particulars: Human alphaherpesvirus 3, 07/1, HEL, 72 h. Format: functional, organism-based.
A short description of data set [7]: Cytotoxicity against HEL assessed as minimum compound concentration causes microscopically detectable alteration of cell morphology after 3 days. The note with it: human, HEL cells. The class given is cell-based.
A short description of data set [8]: Cytotoxicity against HEL after 3 days. The class given is cell-based. Particulars: human, HEL cells. In a few lines:
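HEL cells were seeded at 5×10^3 cells/well and allowed to grow for 24 h, then given medium with varying compound concentrations. After 3 days at 37 °C, cells were counted with a Coulter counter.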

The subject of data set [9] is Vesicular stomatitis virus. The experiment in a line: Antiviral activity against Vesicular stomatitis virus infected in MDCK assessed as inhibition of virus-induced cytopathicity after 3 days. Format: functional, organism-based.
The test system of data set [10] is Influenza A virus. Briefly: Antiviral activity against Influenza A virus H1N1 infected in MDCK assessed as inhibition of virus-induced cytopathicity after 3 days. Format: functional, organism-based.
Data set [11] concerns Influenza A virus. Briefly: Antiviral activity against Influenza A virus H3N2 infected in MDCK assessed as inhibition of virus-induced cytopathicity after 3 days. The class given is functional, organism-based.
Data set [12] concerns Influenza B virus. The experiment in a line: Antiviral activity against Influenza B virus infected in MDCK assessed as inhibition of virus-induced cytopathicity after 3 days. Format: functional, organism-based.
Data set [13] has as its system Human respirovirus 3. The experiment in a line: Antiviral activity against Parainfluenza-3 virus infected in african green monkey Vero assessed as inhibition of virus-induced cytopathicity after 3 days. Format: functional, organism-based. In short, it runs like this:
as §1

In data set [14] the test system is Mammalian orthoreovirus 1. The experiment in a line: Antiviral activity against Reovirus-1 infected in african green monkey Vero assessed as inhibition of virus-induced cytopathicity after 3 days. The class given is functional, organism-based. In short, it runs like this:
as §1

The subject of data set [15] is Sindbis virus. The experiment in a line: Antiviral activity against Sindbis virus infected in african green monkey Vero assessed as inhibition of virus-induced cytopathicity after 3 days. Format: functional, organism-based. In short, it runs like this:
as §1

Data set [16] has as its system Punta Toro virus. Briefly: Antiviral activity against Punta Toro virus infected in african green monkey Vero assessed as inhibition of virus-induced cytopathicity after 3 days. Format: functional, organism-based. In short, it runs like this:
as §1

Data set [17] has as its system Vesicular stomatitis virus. Briefly: Antiviral activity against Vesicular stomatitis virus infected in human HeLa assessed as inhibition of virus-induced cytopathicity after 3 days. The class given is functional, organism-based.
In data set [18] the test system is Coxsackievirus B4. Briefly: Antiviral activity against Coxsackievirus B4 infected in human HeLa assessed as inhibition of virus-induced cytopathicity after 3 days. Format: functional, organism-based. In a few lines:
as §1

The subject of data set [19] is Respiratory syncytial virus. Briefly: Antiviral activity against Respiratory syncytial virus infected in human HeLa assessed as inhibition of virus-induced cytopathicity after 3 days. Format: functional, organism-based. In a few lines:
as §1

Data set [20] deals with Felid alphaherpesvirus 1. Briefly: Antiviral activity against Feline herpesvirus infected in CRFK cells assessed as inhibition of virus-induced cytopathicity after 3 days. Format: functional, organism-based. Particulars: Felid alphaherpesvirus 1, CRFK, 72 h.
Data set [21] is described as follows: Cytotoxicity against CRFK cells after 3 days. The class given is cell-based, Felis catus. The note with it: cat.

Active and inactive are the calls of the source. No cut-off for these calls is given here.

The term EC50 denotes the concentration at which the effect is half-maximal. As a reminder, the CC50 is the concentration at which the toxic effect on the cells reaches its halfway point. As to `CCCCNc1ncnc2c1ncn2C/C=C/CP(=O)(OCOC(=O)C(C)(C)C)OCOC(=O)C(C)(C)C`, the EC50 was greater than 100 µM in data set [1]; greater than 100 µM in [2]; greater than 100 µM in data set [3]; greater than 100 µM in data set [4]; 100 µM in data set [5]; greater than 100 µM in data set [6]. Besides, the MCC at 72 h in data set [7] is greater than 100 µM. The CC50 at 72 h in data set [8] amounted to 37.2 µM. For the same compound, the result in data set [9], in [10], in data set [11], in data set [12], in data set [13] and in [14] was inactive. Also, the outcome in [15], in data set [16], in data set [17], in [18] and in [19] was inactive.
Consider `CC(C)(C)C(=O)OCOP(=O)(C/C=C/Cn1cnc2c(NC3CCCCC3)nc(N)nc21)OCOC(=O)C(C)(C)C`, for which the EC50 in data set [1] is greater than 100 µM; in [2] it was greater than 100 µM; in data set [3], greater than 100 µM; in data set [4] it was greater than 100 µM; in data set [5] it was 6.34 µM; in data set [6], 20 µM. In addition, the MCC at 72 h in [7] worked out at 100 µM. Half-maximal cytotoxicity in data set [8] (CC50 at 72 h) was put at 9 µM. Further, the outcome in data set [9], in [10], in [11], in data set [12], in data set [13] and in [14] was inactive. The result in [15], in [16], in data set [17], in data set [18] and in data set [19] was inactive.
For `CC(C)(C)C(=O)OCOP(=O)(C/C=C/Cn1cnc2c(NC3CC3)ncnc21)OCOC(=O)C(C)(C)C`, the EC50 is greater than 100 µM in data set [1]; greater than 100 µM in data set [2]; greater than 100 µM in [3]; greater than 100 µM in [4]; 55.7 µM in [5]; 47.2 µM in [6]. In addition, the MCC at 72 h in data set [7] was greater than 100 µM. Also, it took 39.6 µM to reach half-maximal cytotoxicity in [8] (CC50 at 72 h). Moreover, the result in data set [9], in [10], in data set [11], in data set [12], in data set [13] and in data set [14] was inactive. Further, the outcome in data set [15], in data set [16], in data set [17], in data set [18] and in [19] was inactive.
For the compound `CC(C)(C)C(=O)OCOP(=O)(C/C=C/Cn1cnc2c(=O)[nH]c(N)nc21)OCOC(=O)C(C)(C)C`, the concentration for a half-maximal effect (EC50) in data set [1] turned out to be 100 µM; in data set [2], 3.9 µM; in [3], 7.8 µM; in data set [4], 5.8 µM; in [5] it was 1.05 µM; in data set [6] it was 0.8 µM. In [20], the concentration giving a half-maximal response (EC50) was found to be 11 µM. Moreover, in data set [7], the MCC at 72 h was greater than 100 µM. In addition, the CC50 at 72 h in [8] is 4.1 µM; in data set [21], greater than 100 µM. Moreover, the outcome in data set [9], in data set [10], in data set [11], in data set [12], in [13] and in data set [14] was inactive. Further, the outcome in [15], in data set [16], in data set [17], in [18] and in [19] was inactive.
For the compound `CC(C)c1ccc(Nc2ncnc3c2ncn3C/C=C/CP(=O)(OCOC(=O)C(C)(C)C)OCOC(=O)C(C)(C)C)cc1`, the EC50 in [1] was greater than 100 µM; in [2], greater than 100 µM; in data set [3] it was greater than 100 µM; in data set [4], greater than 100 µM; in data set [5], greater than 20 µM; in data set [6], greater than 20 µM. In addition, the MCC at 72 h in data set [7] was 100 µM. Further, the CC50 at 72 h in data set [8] was found to be 32.3 µM. In addition, the result in [9], in data set [10], in data set [11], in data set [12], in data set [13] and in data set [14] was inactive. The outcome in data set [15], in data set [16], in [17], in [18] and in data set [19] was inactive.
Consider `Nc1nc2c(ncn2COC(CO)CO)c(=O)[nH]1` [GANCICLOVIR], for which the EC50 in [20] amounted to 1.2 µM. Besides, the cytotoxic concentration (CC50) at 72 h in [21] is greater than 100 µM.
With `C=CCNc1ncnc2c1ncn2C/C=C/CP(=O)(OCOC(=O)C(C)(C)C)OCOC(=O)C(C)(C)C`, the EC50 in data set [1], in [2], in data set [3], in data set [4], in data set [5] and in [6] was greater than 100 µM each time. Also, the MCC at 72 h in data set [7] was greater than 100 µM. The CC50 at 72 h in [8] was greater than 100 µM. The outcome in data set [9], in data set [10], in data set [11], in data set [12], in [13] and in data set [14] was inactive. Besides, the outcome in [15], in [16], in [17], in data set [18] and in data set [19] was inactive.
`CC(C)(C)C(=O)OCOP(=O)(C/C=C/Cn1cnc2c(Cl)nc(N)nc21)OCOC(=O)C(C)(C)C`: the concentration for a half-maximal effect (EC50) was greater than 20 µM in [1]; greater than 20 µM in data set [2]; greater than 20 µM in data set [3]; greater than 20 µM in [4]; 4.4 µM in data set [5]; 2.2 µM in [6]. In data set [7], the MCC at 72 h was greater than 100 µM. In data set [8], the midpoint of cytotoxicity, the CC50 at 72 h, lay at 5.4 µM. Further, the result in data set [9], in data set [10], in [11], in data set [12], in data set [13] and in [14] was inactive. Further, the result in data set [15], in [16], in [17], in data set [18] and in data set [19] was inactive.
